In ChEMBL document CHEMBL1148085, “Indole alkaloids from Peschiera laeta that enhance vinblastine-mediated cytotoxicity with multidrug-resistant cells” (1994):
Values after ≈ are worked out from the molar mass of the structure shown. Active and inactive are the calls of the source. The calls are words filed in the database; no cut-off is given here.

How the values were obtained:
Lu1 = test: Cytotoxicity against human Lu1 cells by SRB assay; format: functional; details: read-out: ED50 (the source's name)
Summary of the method: (§1)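 Compounds in 10% DMSO added to cell suspension; 72 h at 37° in humidified 5% CO2. Cells fixed with cold trichloroacetic acid at 4° for 1 h, sulforhodamine B stained 30 min, dye solubilized in 10 mM Tris base, OD 515 nm. A zero-day control was subtracted. Survival is relative to solvent-treated cultures over various concentrations.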

[1] = Cytotoxicity against human drug-resistant KBV1 cells by SRB assay in absence of vinblastine; format: functional; details: KB-V1, read-out: ED50 (the source's name); summary of the method: as §1
LNCaP = test: Cytotoxicity against human LNCAP cells by SRB assay; format: functional; details: read-out: ED50 (the source's name); summary of the method: as §1
P388 = test: Cytotoxicity against mouse P388 cells after 48 hrs by SRB assay; format: functional; details: P388, 48 h, read-out: ED50 (the source's name)
Summary of the method: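 P-388 cells at 10×10^4 cells/ml, exposed to compounds for 48 h at 37° in 5% CO2. Plates were centrifuged and supernatant removed, then cells fixed with 20% trichloroacetic acid at 4° for 1 h. Sulforhodamine B staining and OD read as for the adherent lines. Survival is relative to solvent controls.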

ZR-75-1 = test: Cytotoxicity against human ZR-75-1 cells by SRB assay; format: functional; details: read-out: ED50 (the source's name); summary of the method: as §1
A-431 = test: Cytotoxicity against human A431 cells by SRB assay; format: functional; details: read-out: ED50 (the source's name); summary of the method: as §1
SK-MEL-2 = test: Cytotoxicity against human SK-MEL-2 cells by SRB assay; format: functional; details: read-out: ED50 (the source's name); summary of the method: as §1
HT = test: Cytotoxicity against human HT cells by SRB assay; format: functional; details: read-out: ED50 (the source's name); summary of the method: as §1
Col2 = test: Cytotoxicity against human Col2 cells by SRB assay; format: functional; details: read-out: ED50 (the source's name); summary of the method: as §1
[2] = Cytotoxicity against human BC1 cells by SRB assay; format: functional; details: read-out: ED50 (the source's name); summary of the method: as §1
KB = test: Cytotoxicity against human KB cells by SRB assay; format: functional; details: read-out: ED50 (the source's name); summary of the method: as §1
[3] = Cytotoxicity against human U373 cells by SRB assay; format: functional, U-373MG ATCC; details: U373 MG, read-out: ED50 (the source's name); summary of the method: as §1
[4] = Cytotoxicity against human drug-resistant KBV1 cells by SRB assay in presence of vinblastine; format: functional; details: KB-V1, read-out: ED50 (the source's name)
Summary of the method: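 Same SRB protocol (72 h, 37°, 5% CO2, TCA fix, OD 515 nm, zero-day subtraction). KB-V1 cells were exposed to various compound concentrations with vinblastine at 1 μg/ml in the medium. Survival is relative to solvent-treated controls.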

KBV1 = test: Inhibition of ATP-dependent [3H]vinblastine binding to p-glycoprotein in multidrug-resistant human KBV1 cells; format: cell-based
Summary of the method: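 Plasma membrane vesicles from KB-V1 cells (60 μg protein) as P-glycoprotein source. Incubated with […] [3H]vinblastine and various compound concentrations (from DMSO) for 20 min at room temperature. Terminated by filtration onto BSA-pretreated glass fiber filters.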

Row | Structure (SMILES) | EC50 (Lu1) | EC50 [1] | EC50 (LNCaP) | EC50 (P388) | EC50 (ZR-75-1) | EC50 (A-431) | EC50 (SK-MEL-2) | EC50 (HT) | EC50 (Col2) | EC50 [2] | EC50 (KB) | EC50 [3] | EC50 [4] | Activity (KBV1)
1 | CC[C@H]1C[C@@H]2CN3CCc4c([nH]c5ccccc45)[C@](C(=O)OC)(C2)[C@H]13 [CORONARIDINE] | 10.9 µg/mL (≈ 32.2 µM) | 11.2 µg/mL (≈ 33.1 µM) | 10.7 µg/mL (≈ 31.6 µM) | 3.8 µg/mL (≈ 11.2 µM) | > 20 µg/mL | 19.1 µg/mL (≈ 56.4 µM) | > 20 µg/mL | > 20 µg/mL | > 20 µg/mL | 7.5 µg/mL (≈ 22.2 µM) | 13.6 µg/mL (≈ 40.2 µM) | 12 µg/mL (≈ 35.5 µM) | 1.9 µg/mL | 
2 | CC[C@]1(O)C[C@@H]2CN(CCc3c([nH]c4ccccc34)[C@@](C(=O)OC)(c3cc4c(cc3OC)N(C)[C@H]3[C@@](O)(C(=O)OC)[C@H](OC(C)=O)[C@]5(CC)C=CCN6CC[C@]43[C@@H]65)C2)C1 [VINBLASTINE] | 0.02 µg/mL (≈ 0.0247 µM) | 2.6 µg/mL (≈ 3.21 µM) | 0.1 µg/mL (≈ 0.123 µM) | 0.02 µg/mL (≈ 0.0247 µM) | 0.3 µg/mL (≈ 0.37 µM) | 0.05 µg/mL (≈ 0.0617 µM) | 0.01 µg/mL (≈ 0.0123 µM) | 0.02 µg/mL (≈ 0.0247 µM) | 0.01 µg/mL (≈ 0.0123 µM) | 0.06 µg/mL (≈ 0.074 µM) | 0.002 µg/mL (≈ 0.00247 µM) | 1.1 µg/mL (≈ 1.36 µM) | 0.5 µg/mL | 
3 | C/C=C1/CC2[C@H](C(=O)OC)C(NC)Cc3c([nH]c4ccccc34)[C@@H](c3cc4c(cc3OC)C3CCN5C[C@H]6C[C@H](CC)[C@H]5[C@@](C(=O)OC)(C6)C3N4)C[C@H]12 (some centres not stated) [VOACAMINE] |  |  |  |  |  |  |  |  |  |  |  |  |  | Active
